Reference: ChEMBL document CHEMBL4382247, “A novel series of napabucasin derivatives as orally active inhibitors of signal transducer and activator of transcription 3 (STAT3)” (Eur J Med Chem, 2019)
Converted amounts (≈) assume the structure as drawn.

Columns and labels:
U-251 = experiment: Antiproliferative activity against human U251 cells after 72 hrs by MTT assay; type: functional, cell-based; conditions: U-251, 72 h
Method in brief: (§1)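 Cells seeded at 5 × 10^3 per well and cultured 24 h before compound addition at varied concentrations, then grown a further 72 h; 0.5% DMSO as solvent control. MTT (5mg/ml solution) added for 4 h, formazan dissolved in DMSO, absorbance read at 570nm. Each treatment in triplicate; Mean ± SD.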

HepG2 = experiment: Antiproliferative activity against human HepG2 cells after 72 hrs by MTT assay; type: functional, cell-based; conditions: HepG2, 72 h; method in brief: as §1
HT-29 = experiment: Antiproliferative activity against human HT-29 cells after 72 hrs by MTT assay; type: functional, cell-based; conditions: HT-29, 72 h; method in brief: as §1
CT26 = experiment: Antiproliferative activity against mouse CT26 cells after 72 hrs by MTT assay; type: functional, cell-based; conditions: CT26, 72 h; method in brief: as §1
PC-3 = experiment: Antiproliferative activity against human PC3 cells after 72 hrs by MTT assay; type: functional, cell-based; conditions: PC-3, 72 h; method in brief: as §1
[1] = Aqueous solubility of the compound in water at 2 mg after 24 hrs by HPLC analysis; type: physicochemical
Method in brief: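 Aqueous solubility measured by HPLC against calibration standards at 15–125 µg/mL. Values are the mean of at least three determinations ± SD.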

Compound: O=C(NCCN1CCOCC1)c1cc2c(o1)C(=O)c1ccccc1C2=O
- IC50 (U-251): 1.63 µM
- IC50 (HepG2): > 10 µM
- IC50 (HT-29): 0.37 µM
- IC50 (CT26): 0.05 µM
- IC50 (PC-3): 7.19 µM
- solubility at 24 h [1]: < 70.6 µM

Compound: O=C(NCCc1ccccc1)c1cc2c(o1)C(=O)c1ccccc1C2=O
- IC50 (U-251): > 10 µM
- IC50 (HepG2): > 10 µM
- IC50 (HT-29): > 10 µM
- IC50 (PC-3): > 10 µM

Compound: CC1(C)CCC(NC(=O)c2cc3c(o2)C(=O)c2ccccc2C3=O)CC1
- IC50 (U-251): 2.65 µM
- IC50 (HepG2): 11.2 µM
- IC50 (HT-29): > 10 µM
- IC50 (PC-3): > 10 µM

Compound: O=C1c2ccccc2C(=O)c2oc(C(=O)N3CCCC3)cc21
- IC50 (U-251): 2.18 µM
- IC50 (HepG2): > 10 µM
- IC50 (HT-29): 1.08 µM
- IC50 (CT26): 0.58 µM
- IC50 (PC-3): 9.65 µM

Compound: O=C(/C=C/c1ccc(-c2ccccc2)cc1)c1cc2c(o1)C(=O)c1ccccc1C2=O
- IC50 (U-251): > 10 µM
- IC50 (HepG2): > 10 µM
- IC50 (HT-29): > 10 µM
- IC50 (CT26): > 10 µM
- IC50 (PC-3): > 10 µM

Compound: O=C1c2ccccc2C(=O)c2oc(C(=O)N3CCSCC3)cc21
- IC50 (U-251): 3.1 µM
- IC50 (HepG2): 9.63 µM
- IC50 (HT-29): 1.65 µM
- IC50 (CT26): 1.35 µM
- IC50 (PC-3): 5.83 µM
- solubility at 24 h [1]: < 76.5 µM

Compound: COc1ccc(C2CCN(C(=O)c3cc4c(o3)C(=O)c3ccccc3C4=O)CC2)cc1
- IC50 (U-251): > 10 µM
- IC50 (HepG2): > 10 µM
- IC50 (HT-29): > 10 µM
- IC50 (PC-3): 9.64 µM

Compound: O=C(NC1CCCCC1)c1cc2c(o1)C(=O)c1ccccc1C2=O
- IC50 (U-251): 3.02 µM
- IC50 (HepG2): > 10 µM
- IC50 (HT-29): > 10 µM
- IC50 (PC-3): > 10 µM

Compound: COc1ccc(CCNC(=O)c2cc3c(o2)C(=O)c2ccccc2C3=O)cc1
- IC50 (U-251): 6.32 µM
- IC50 (HepG2): > 10 µM
- IC50 (HT-29): > 10 µM
- IC50 (PC-3): > 10 µM

Compound: O=C(NCCN1CCCC1)c1cc2c(o1)C(=O)c1ccccc1C2=O
- IC50 (U-251): 0.9 µM
- IC50 (HepG2): 1.75 µM
- IC50 (HT-29): 0.3 µM
- IC50 (CT26): 0.2 µM
- IC50 (PC-3): 4.45 µM

Compound: O=C(/C=C/c1cccs1)c1cc2c(o1)C(=O)c1ccccc1C2=O
- IC50 (U-251): 2.2 µM
- IC50 (HepG2): > 10 µM
- IC50 (HT-29): 1.52 µM
- IC50 (CT26): > 10 µM
- IC50 (PC-3): > 10 µM

Compound: O=C1c2ccccc2C(=O)c2oc(C(=O)N3CCC(c4ccc(F)cc4)CC3)cc21
- IC50 (U-251): > 10 µM
- IC50 (HepG2): > 10 µM
- IC50 (HT-29): > 10 µM
- IC50 (PC-3): > 10 µM

Compound: CC(=O)c1cc2c(o1)C(=O)c1ccccc1C2=O [NAPABUCASIN]
- IC50 (U-251): 2.6 µM
- IC50 (HepG2): 6.6 µM
- IC50 (HT-29): 1.6 µM
- IC50 (CT26): 2.5 µM
- IC50 (PC-3): 5.25 µM
- solubility at 24 h [1]: < 62.5 µM

Compound: O=C1c2ccccc2C(=O)c2oc(C(=O)N3CCN(c4cccc(C(F)(F)F)c4)CC3)cc21
- IC50 (U-251): > 10 µM
- IC50 (HepG2): > 10 µM
- IC50 (HT-29): > 10 µM
- IC50 (PC-3): > 10 µM

Compound: CN1CCN(C(=O)c2cc3c(o2)C(=O)c2ccccc2C3=O)CC1
- IC50 (U-251): 1.37 µM
- IC50 (HepG2): 5.27 µM
- IC50 (HT-29): 0.39 µM
- IC50 (CT26): 0.26 µM
- IC50 (PC-3): 4.58 µM
- solubility at 24 h [1]: 337 µM (≈ 109 µg/mL)

Compound: O=C(/C=C/c1ccccc1)c1cc2c(o1)C(=O)c1ccccc1C2=O
- IC50 (U-251): > 10 µM
- IC50 (HepG2): > 10 µM
- IC50 (HT-29): > 10 µM
- IC50 (CT26): > 10 µM
- IC50 (PC-3): > 10 µM

Compound: O=C(NC12CC3CC(CC(C3)C1)C2)c1cc2c(o1)C(=O)c1ccccc1C2=O
- IC50 (U-251): > 10 µM
- IC50 (HepG2): > 10 µM
- IC50 (HT-29): > 10 µM
- IC50 (PC-3): > 10 µM

Compound: O=C1c2ccccc2C(=O)c2oc(C(=O)N3CCC(c4cccc(Cl)c4)CC3)cc21
- IC50 (U-251): > 10 µM
- IC50 (HepG2): > 10 µM
- IC50 (HT-29): > 10 µM
- IC50 (PC-3): > 10 µM

Compound: O=C(NCCc1ccc(Cl)cc1)c1cc2c(o1)C(=O)c1ccccc1C2=O
- IC50 (U-251): 3.36 µM
- IC50 (HepG2): > 10 µM
- IC50 (HT-29): > 10 µM
- IC50 (PC-3): > 10 µM

Compound: O=C1c2ccccc2C(=O)c2oc(C(=O)N3CCCCC3)cc21
- IC50 (U-251): 2.16 µM
- IC50 (HepG2): > 10 µM
- IC50 (HT-29): 1.57 µM
- IC50 (CT26): 0.95 µM
- IC50 (PC-3): > 10 µM

Compound: COC(=O)CC1CCN(C(=O)c2cc3c(o2)C(=O)c2ccccc2C3=O)CC1
- IC50 (U-251): 5.92 µM
- IC50 (HepG2): 9.66 µM
- IC50 (HT-29): > 10 µM
- IC50 (PC-3): > 10 µM

Compound: O=C1c2ccccc2C(=O)c2oc(C(=O)N3CCOCC3)cc21
- IC50 (U-251): 2.19 µM
- IC50 (HepG2): 7.3 µM
- IC50 (HT-29): 0.86 µM
- IC50 (CT26): 0.57 µM
- IC50 (PC-3): 6.84 µM
- solubility at 24 h [1]: 162 µM (≈ 50.5 µg/mL)

Compound: Cn1cccc1/C=C/C(=O)c1cc2c(o1)C(=O)c1ccccc1C2=O
- IC50 (U-251): 1.5 µM
- IC50 (HepG2): > 10 µM
- IC50 (HT-29): 0.87 µM
- IC50 (CT26): 2.48 µM
- IC50 (PC-3): > 10 µM

Compound: CCN1CCN(C(=O)c2cc3c(o2)C(=O)c2ccccc2C3=O)CC1
- IC50 (U-251): 0.87 µM
- IC50 (HepG2): > 10 µM
- IC50 (HT-29): 0.21 µM
- IC50 (CT26): 0.59 µM
- IC50 (PC-3): 2.06 µM
- solubility at 24 h [1]: 241 µM (≈ 81.5 µg/mL)

Compound: O=C1CCN(C(=O)c2cc3c(o2)C(=O)c2ccccc2C3=O)CC1
- IC50 (U-251): 0.58 µM
- IC50 (HepG2): 2.5 µM
- IC50 (HT-29): 1.13 µM
- IC50 (CT26): 0.61 µM
- IC50 (PC-3): > 10 µM
- solubility at 24 h [1]: 118 µM (≈ 38.1 µg/mL)
